Consider one compound from ChEMBL document CHEMBL1153011, “Mechanism of unusual formation of 3-(5-phenyl-3H-[1,2,4]dithiazol-3-yl)chromen-4-ones and 4-oxo-4H-chromene-3-carbothioic acid N-phenylamides and their antimicrobial evaluation” (2009).

Values after ≈ are worked out from the molar mass of the structure shown. Active and inactive are the calls of the source.

Assay [1] has as its system Aspergillus niger. Kind of assay: Antifungal activity against Aspergillus niger MTCC 281 after 24 to 72 hrs by broth dilution method. In kind it is functional. The essentials:
(§1)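 Fungi grown at 25 °C on Sabouraud dextrose agar. Compounds dissolved in DMSO (1/10) and tested at several concentrations in Sabouraud dextrose broth in tubes. Conidial suspension at final 1 × 10^5 CFU/ml, with growth and sterility control tubes. […] DMSO negative control; fluconazole positive control.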

The test system of assay [2] is Geotrichum candidum. The experiment in a line: Antifungal activity against Geotrichum candidum MTCC 3993 after 24 to 72 hrs by broth dilution method. In kind it is functional. The essentials: as §1
(In general: Dilution methods test growth across graded concentrations, often in twofold steps.)

In assay [3] the test system is Candida albicans. The experiment in a line: Antifungal activity against Candida albicans MTCC 227 after 24 to 72 hrs by broth dilution method. In kind it is functional. The essentials: as §1
For assay [4], the system named is Candida tropicalis. Kind of assay: Antifungal activity against Candida tropicalis MTCC 230 after 24 to 72 hrs by broth dilution method. Format: functional. The method in brief:
as §1

Assay [5] has as its system Escherichia coli. The experiment in a line: Antibacterial activity against Escherichia coli MTCC 119 at 2.5 x 10^-5 ug/ml after 24 hrs by disk diffusion assay. In kind it is functional. The settings on record: MTCC 119, 24 h, read-out: GI. The essentials:
(§2)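 Disk diffusion. 100 µl of 4-h nutrient-broth cultures spread on Mueller Hinton agar. Compounds in DMSO (1/10) applied to 8 mm paper disks. After 24 h at 37 °C, growth-inhibition zone diameter measured. DMSO negative control; chloramphenicol and ciprofloxacin positive controls.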
For orientation: A growth-free zone around the sample is the usual read-out of agar diffusion tests.

The test system of assay [6] is Escherichia coli. The experiment in a line: Antibacterial activity against Escherichia coli MTCC 119 at 5 x 10^-5 ug/ml after 24 hrs by disk diffusion assay. In kind it is functional. The settings on record: MTCC 119, 24 h, read-out: GI. The method in brief: as §2
The test system of assay [7] is Escherichia coli. The experiment in a line: Antibacterial activity against Escherichia coli MTCC 119 at 1 x 10^-4 ug/ml after 24 hrs by disk diffusion assay. In kind it is functional. The conditions noted are these: MTCC 119, 24 h, read-out: GI. The essentials:
as §2

Assay [8] concerns Shigella flexneri. Kind of assay: Antibacterial activity against Shigella flexneri MTCC 1457 at 2.5 x 10^-5 ug/ml after 24 hrs by disk diffusion assay. The conditions noted are these: MTCC 1457, 24 h, read-out: GI. In kind it is functional. The essentials: as §2
The subject of assay [9] is Shigella flexneri. The experiment in a line: Antibacterial activity against Shigella flexneri MTCC 1457 at 5 x 10^-5 ug/ml after 24 hrs by disk diffusion assay. Format: functional. The conditions noted are these: MTCC 1457, 24 h, read-out: GI. The method in brief: as §2
For assay [10], the system named is Shigella flexneri. Kind of assay: Antibacterial activity against Shigella flexneri MTCC 1457 at 1 x 10^-4 ug/ml after 24 hrs by disk diffusion assay. Format: functional. The conditions noted are these: MTCC 1457, 24 h, read-out: GI. The method in brief: as §2
Assay [11] has as its system Pseudomonas aeruginosa. Kind of assay: Antibacterial activity against Pseudomonas aeruginosa MTCC 741 at 2.5 x 10^-5 ug/ml after 24 hrs by disk diffusion assay. In kind it is functional, organism-based. The method in brief: as §2
Assay [12] concerns Pseudomonas aeruginosa. The experiment in a line: Antibacterial activity against Pseudomonas aeruginosa MTCC 741 at 5 x 10^-5 ug/ml after 24 hrs by disk diffusion assay. Format: functional, organism-based. The essentials: as §2
Assay [13] relates to Pseudomonas aeruginosa. Kind of assay: Antibacterial activity against Pseudomonas aeruginosa MTCC 741 at 1 x 10^-4 ug/ml after 24 hrs by disk diffusion assay. In kind it is functional, organism-based. The essentials: as §2
Assay [14] concerns Staphylococcus aureus. The experiment in a line: Antibacterial activity against Staphylococcus aureus MTCC 740 at 2.5 x 10^-5 ug/ml after 24 hrs by disk diffusion assay. Format: functional. The conditions noted are these: MTCC 740, 24 h, read-out: GI. The essentials: as §2
In assay [15] the test system is Staphylococcus aureus. Kind of assay: Antibacterial activity against Staphylococcus aureus MTCC 740 at 5 x 10^-5 ug/ml after 24 hrs by disk diffusion assay. The conditions noted are these: MTCC 740, 24 h, read-out: GI. Format: functional. The essentials:
as §2

Assay [16] has as its system Staphylococcus aureus. The experiment in a line: Antibacterial activity against Staphylococcus aureus MTCC 740 at 1 x 10^-4 ug/ml after 24 hrs by disk diffusion assay. The conditions noted are these: MTCC 740, 24 h, read-out: GI. Format: functional. The essentials:
as §2

Assay [17] deals with Escherichia coli. The experiment in a line: Antibacterial activity against Escherichia coli MTCC 119 after overnight incubation by broth dilution method. In kind it is functional. The essentials: (§3)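 Bacteria grown at 37 °C on nutrient agar. Compounds dissolved in DMSO (1/10) and tested in twofold serial dilutions in Mueller Hinton broth in tubes. Inoculum was a McFarland-standardized suspension, final 5 × 10^5 CFU/ml, with growth and sterility control tubes. Incubation overnight at 37 °C. MIC read by OD600 as the lowest concentration with no turbidity. DMSO negative control; chloramphenicol and ciprofloxacin positive controls.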

In assay [18] the test system is Shigella flexneri. Kind of assay: Antibacterial activity against Shigella flexneri MTCC 1457 after overnight incubation by broth dilution method. In kind it is functional. The essentials:
as §3

In assay [19] the test system is Pseudomonas aeruginosa. The experiment in a line: Antibacterial activity against Pseudomonas aeruginosa MTCC 741 after overnight incubation by broth dilution method. Format: functional. The essentials: as §3
The subject of assay [20] is Staphylococcus aureus. The experiment in a line: Antibacterial activity against Staphylococcus aureus MTCC 740 after overnight incubation by broth dilution method. In kind it is functional. The method in brief:
as §3

As usually defined, the MIC is the smallest concentration in the dilution series that meets the test's criterion for growth inhibition.

Take `O=c1c(C2N=C(c3ccccc3)SS2)coc2ccccc12` (stereo not given): the MIC was found to be 90 µg/mL (≈ 277 µM) in [1]; 32 µg/mL (≈ 98.3 µM) in [2]; 30 µg/mL (≈ 92.2 µM) in [3]; 40 µg/mL (≈ 123 µM) in assay [4]; 88 µg/mL (≈ 270 µM) in [17]; 58 µg/mL (≈ 178 µM) in [18]. Besides, the minimum inhibitory concentration (MIC) in assay [20] stood at 68 µg/mL (≈ 209 µM). Also, the inhibition of growth at 25 pg/mL in assay [5] turned out to be 24.8%; in assay [8], 44.3%; in [14], 30.2%. Moreover, the results for the inhibition of growth at 50 pg/mL in [6], in assay [9] and in assay [15] were 56.7%, 85.5% and 73.9%, respectively. Besides, the inhibition of growth at 0.0001 µg/mL in assay [7], in [10] and in [16] was 100% each time. In addition, the “growth inhibition (GI)” value in [11], in assay [12] and in assay [13] was “inactive” throughout. For the same compound, the MIC result in [19] is “inactive”.
